High-throughput results: PubChem BioAssay, Sanford-Burnham Center for Chemical Genomics
The list is not random: actives were taken first. Their share in the collection is about 2.5%.
SENP6 inh – blocks the human protease SENP6; Recombinant SENP6 catalytic domain, aminoluciferin luminescence; inhibition, % at 10 µM; 330,000 tested, 1.8% active; Q9GZR1; AID 2599;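 active = inhibition above about 50% at the single tested dose, limit read from the data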
SENP8 block-1 – SENP8 (human) protease inhibition; 360,000 tested, 0.64% active; Q96LD8; recombinant SENP8, Nedd8 substrate fluorescence; inhibition, % at 20 µM; in the data active = inhibition mostly above about 40%, no sharp cut-off; inactive = mostly below about 27%
Target sequence (Q96LD8 whole entry, looked up): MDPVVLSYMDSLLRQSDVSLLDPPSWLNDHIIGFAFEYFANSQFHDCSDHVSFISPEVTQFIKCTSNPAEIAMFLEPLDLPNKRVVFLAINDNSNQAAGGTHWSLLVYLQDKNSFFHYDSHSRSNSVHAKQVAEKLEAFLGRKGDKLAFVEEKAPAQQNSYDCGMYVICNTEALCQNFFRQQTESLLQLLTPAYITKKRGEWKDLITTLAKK
SENP8 block-2 – inhibitors of human SENP8 protease; Q96LD8; 330,000 tested, 1.2% active; inhibition, % at 10 µM; purified SENP8, Z-RLRGG-aminoluciferin cleavage, luminescence; in the data active = inhibition above about 50%
SENP7 inh – SENP7 protease inhibition; Q9BQF6; recombinant SENP7, Z-RLRGG-aminoluciferin luminescence, 40 min; inhibition, % at 5 µM; 330,000 tested, 1.5% active; AID 434973;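 active = inhibition above about 50% at the single test dose, limit read from the data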
SENP1 inh – inhibitors of human SENP1 SUMO protease catalytic domain. recombinant SENP1 catalytic domain, CyPet-SUMO1-YPet FRET cleavage. inhibition, % at 10 µM. 360,000 tested, 0.21% active;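 active = inhibition at least 30% at 10 µM, raw YFP signal under a set limit, fluorescence ratio 0.5 to 1.5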
Target sequence (Q9P0U3 419-644 limits assumed): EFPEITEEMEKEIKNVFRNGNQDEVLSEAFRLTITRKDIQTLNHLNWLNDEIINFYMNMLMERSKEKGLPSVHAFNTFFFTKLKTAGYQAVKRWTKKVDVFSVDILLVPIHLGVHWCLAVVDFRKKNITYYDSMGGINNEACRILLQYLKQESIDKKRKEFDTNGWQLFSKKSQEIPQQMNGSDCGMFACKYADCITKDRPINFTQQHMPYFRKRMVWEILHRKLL
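Assay system – human recombinant His6-tagged SENP1 catalytic domain enzyme · Input – SENP1 enzyme, 20 pM final · Buffer or medium – Tris pH 8 buffer plus EDTA, NaCl, BME, BSA, NP40, catalase · Schedule – 50 min reaction at room temperature · Technique – FRET read of cyan and yellow fluorescence · Control set – no-enzyme wells low, DMSO-plus-enzyme wells high control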
Each line names hits and unclear results; the compound was inactive in the other large screens.

CC(C)c1ccc(/C=C/C2=NNC(=O)CC2)cc1	none
On1c(-c2ccccc2)nc2ccccc21	none
Cn1nc(C2CC2)cc1NC(=O)C1(C)CCN1C(=O)CCc1ccccc1 (stereo unspecified)	none (no result: SENP6 inh, SENP8 block-2, SENP7 inh)
CC1CCCN(C2=C(NS(=O)(=O)c3ccc(Br)cc3)C(=O)c3ccccc3C2=O)C1 (stereo unspecified)	none
OCCC1CN(Cc2nc3ccccc3s2)CCN1CCc1ccccc1 (stereo unspecified)	none
COc1cc(/C=C2\N=C3CCCCCN3C2=O)ccc1O	SENP1 inh 37
Cc1ccc2[nH]c(O)c(N=Nc3nc4ccccc4s3)c2c1	SENP1 inh 35
c1ccc(-c2ccccc2-c2nc(-c3ccncc3)no2)cc1	none
O=C(CSc1cn[nH]n1)Nc1ccccc1C(=O)O	none
O=C(CSc1nnc(NC(=O)c2ccco2)s1)Nc1ccccc1F	none
O=C(O)c1ccccc1NS(=O)(=O)c1ccc(N/N=C/c2cccc(O)c2O)c([N+](=O)[O-])c1	SENP8 block-1 39 (no result: SENP6 inh, SENP8 block-2, SENP7 inh)
COc1ccc(/C=C2/SC(=S)N(CCC(=O)N3CCN(C)CC3)C2=O)cc1	SENP8 block-1 37
Cc1ccc(N(CCC#N)C(=O)COC(=O)C2CCN(S(=O)(=O)c3ccc4c(c3)OCCO4)CC2)cc1	none
COc1cc(/C=C2/SC(=S)N(c3c(C)n(C)n(-c4ccccc4)c3=O)C2=O)ccc1O	SENP1 inh 46
O=c1c(O)cccc2cc(O)c(O)c(O)c12	SENP8 block-1 60
COc1cccc(-c2nc(N3CCCCC3C)c3ccccc3n2)c1O (stereo unspecified)	SENP8 block-1 47
CCOC(=O)c1nnsc1NC(C)=O	none
C(=C\c1nc(-c2cccnc2)no1)/c1ccccc1	none
Cc1ccc2c(Cl)c(C(=O)Nc3cc(C)on3)sc2c1	none
O=C(Nc1c(-c2ccc(Cl)cc2)[nH][nH]c1=O)c1ccccn1	none (no result: SENP6 inh, SENP8 block-2, SENP7 inh)
CCN(CC)Cc1cc(Nc2c3ccccc3nc3c4ccccc4n(C)c23)cc(CN(CC)CC)c1O	none (no result: SENP6 inh, SENP8 block-2, SENP7 inh)
Brc1ccc(-c2nc(-c3ccncc3)no2)o1	none
O=C(Nc1ccccc1)c1cn2ccccc2n1	SENP6 inh 90, SENP8 block-2 82, SENP7 inh 91
COc1ccc(S(=O)(=O)N(C)C)cc1NC(=O)c1ccc(OCC(=O)N2CCOCC2)c(OC)c1	none
Clc1ccccc1OCc1nc(-c2ccccn2)no1	SENP6 inh 86, SENP8 block-2 69, SENP7 inh 84
Cc1c(NC(=O)CN2C(=O)NC3(CCC(C)CC3)C2=O)c(=O)n(-c2ccccc2)n1C (stereo unspecified)	none
O=C1/C(=N\S(=O)(=O)c2cccs2)C([n+]2cccc(Cc3ccccc3)c2)=C([O-])c2ccccc21	SENP8 block-1 77
C[C@]12CC[C@@H]3c4cc(O)c(O)cc4CC[C@H]3[C@@H]1CC[C@@H]2O	SENP8 block-1 41
COCCn1c(N)c(C(=O)NCC2CCCO2)c2nc3ccccc3nc21 (stereo unspecified)	SENP6 inh 84, SENP8 block-2 86, SENP7 inh 63
CCN(CC)c1ccc2cc(-c3nc4ccccc4[nH]3)c(=O)oc2c1	SENP6 inh 69, SENP8 block-2 51, SENP7 inh 95
CCOc1cc(/C=C2\SC(=S)N(NC(=O)c3cccnc3)C2=O)ccc1O	SENP1 inh 50.3
[O-]/[N+](=C\C=C\c1ccccc1)c1ccccc1	SENP6 inh 73.0, SENP8 block-2 57.5
O=C1C(NS(=O)(=O)c2ccc(Br)cc2)=C(N2CCCCC2)C(=O)c2ccccc21	SENP8 block-1 64
O=C(CSc1nnc(-c2ccncc2)o1)N1CCc2ccccc2C1	none
N#Cc1c(/N=C/c2ccco2)sc2c1CCC2	none
COc1ccc(-c2ccc(/C=C3\C(=O)N(c4ccccc4)N=C3c3ccccc3)o2)c([N+](=O)[O-])c1	SENP8 block-1 46
CCN(CC)c1ccc(/C=C(\C#N)C(=O)c2ccc(Br)cc2)cc1	SENP8 block-1 50 (no result: SENP6 inh, SENP8 block-2, SENP7 inh)
CCC(=O)N(CCC(Cc1ccccc1)c1ccco1)Cc1ccco1 (stereo unspecified)	none
Cc1cc(C(=O)CCl)c(C)n1-c1c(C)n(C)n(-c2ccccc2)c1=O	none
O=c1oc2cc(OCc3c(F)cccc3Cl)ccc2cc1-c1ccccn1	none
